Screens as filed in PubChem BioAssay.
Only some compounds are listed: those with a hit (about 3.3% of all), similar ones and a draw of the others.
PglD DTNB: inhibitors of Campylobacter jejuni PglD acetyltransferase; purified PglD enzyme, DTNB colorimetric CoA detection; inhibition, % at 12.5 µM; actives 0.098% (n = 360,000); AID 602405; in the data active means inhibition above about 16%, passing the limit was not always enough; inconclusive means no clear call, values can overlap the other calls
E-sel inducer: E-selectin induction on HUVECs | P16581 | HUVEC E-selectin immunofluorescence imaging; normalized: neutral wells 0, TNF-alpha wells 100 | activation, % at 7.58 µM | actives 0.37% (n = 260,000);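 active means mean E-selectin-positive cell signal at least 10% of the positive control, reached in at least 60% of replicates, without over 20% cell loss; inconclusive means no rule given, readout overlaps actives, possibly toxicity-flagged; inactive means the rest, including those meeting only one limit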
Target sequence (P16581 whole entry, looked up): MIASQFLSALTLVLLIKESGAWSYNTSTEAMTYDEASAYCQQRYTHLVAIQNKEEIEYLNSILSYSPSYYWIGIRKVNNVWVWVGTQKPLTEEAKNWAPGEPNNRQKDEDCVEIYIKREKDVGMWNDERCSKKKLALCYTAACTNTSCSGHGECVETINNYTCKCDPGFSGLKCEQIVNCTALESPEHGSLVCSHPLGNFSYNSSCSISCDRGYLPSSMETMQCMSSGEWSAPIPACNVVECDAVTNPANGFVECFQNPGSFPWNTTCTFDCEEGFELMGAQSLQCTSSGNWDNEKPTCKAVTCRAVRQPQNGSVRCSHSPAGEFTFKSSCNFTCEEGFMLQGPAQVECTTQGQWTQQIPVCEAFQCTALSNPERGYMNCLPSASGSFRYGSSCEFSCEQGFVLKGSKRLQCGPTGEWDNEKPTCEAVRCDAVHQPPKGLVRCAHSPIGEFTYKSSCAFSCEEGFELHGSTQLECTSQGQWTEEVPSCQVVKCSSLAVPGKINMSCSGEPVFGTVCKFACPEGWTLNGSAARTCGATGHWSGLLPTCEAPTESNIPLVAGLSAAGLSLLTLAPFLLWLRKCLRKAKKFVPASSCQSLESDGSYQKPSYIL
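System: HUVEC / Compound: single concentration / Signal: immunofluorescence imaging / Read-out: percent E-selectin-positive cells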
XiGFP reactiv: reactivates the inactive X chromosome in mouse fibroblasts. XiGFP mouse fibroblasts, % GFP-positive cells imaging, 3 d; cells co-treated with 5-aza-dC sensitizer; scaled so ellipticine positive control = 100%. activation, % at 7.58 µM. actives 0.055% (n = 360,000);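 active means mean normalized replicate activation at least 10% and every replicate at or above 10%; inconclusive means only one of the two criteria met; inactive means mean below 10% and not all replicates reach 10%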
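Material: XiGFP fibroblasts, SV40-immortalized; Buffer or medium: DMEM containing 5-aza-dC; Compound dosing: single point; Times: 3 days compound exposure.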
DENV2 CPE rescue: protects cells from dengue virus 2 cytopathic effect; DENV2-infected cells, cytopathic effect rescue, plate reader; CPE inhibition, % at 9.99 µM; actives 1.7% (n = 350,000); in the data active means CPE inhibition above about 20%, passing the limit was not always enough; inconclusive means no clear call, values can overlap the other calls; tested in BHK-21 cells
C2C12 statin: protects C2C12 myotubes from simvastatin toxicity; ATP luminescence, 48 h; scaled: DMSO 0, geranylgeraniol control 100; rescue of ATP level, % at 7.49 µM; actives 0.78% (n = 330,000); AID 602340;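 active means mean ATP rescue above about 67%, or every replicate alone reaching that limit, limit read from the data, passing the limit was not always enough; inconclusive means no clear call, values can overlap the other calls; inactive means mean under the limit and some replicate under it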;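 further: myotubes were challenged with 10 µM simvastatin during compound exposure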
FGF22 binding-1: binders of recombinant human FGF22 by thermal shift; SYPRO orange fluorescence; percent of sucrose octasulfate shift, DMSO zero; actives 1.5% (n = 340,000); activity (Tm shift, normalised), % at 9.99 µM; Q9HCT0;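 active means mean Tm shift, scaled 0 neutral to 100 positive control, at about 1.3% or above, every replicate too, limit read from the data; inconclusive means no clear call, values can overlap the other calls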
Target sequence (Q9HCT0 whole entry, looked up): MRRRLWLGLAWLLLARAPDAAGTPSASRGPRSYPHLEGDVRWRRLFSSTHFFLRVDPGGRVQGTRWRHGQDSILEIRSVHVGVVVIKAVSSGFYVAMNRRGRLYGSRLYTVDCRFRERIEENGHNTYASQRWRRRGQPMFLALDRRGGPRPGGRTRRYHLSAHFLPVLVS
FGF22 binding-2: binders of human FGF22 by thermal shift. actives 2% (n = 1,000). thermal shift activity, °C (ΔTm) at 38 µM. recombinant FGF22 thermal shift, SYPRO orange fluorescence. shares compounds with FGF22 binding-1;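 active means fitted rise in melting shift crosses a set limit at or below the top valid dose tested; inconclusive means flat fit at mid-level activity, or a poor quality fit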
SYPRO no-protein: shows thermal shift signal without protein, FGF22 counter-screen. shares compounds with FGF22 binding-1. compound-only SYPRO orange thermal shift counter-screen, no protein. AC50, µM (doses to about 38 µM). actives 2% (n = 1,000);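 active means rising signal whose fitted curve reaches the 0.54 level within the top valid dose, showing a melting point, actives reach about 13 µM in these data; inactive means the rest, including activity in the opposite direction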; further: value is where the raw curve crosses a fixed level and not half-maximal
Large screens that a line does not name were inactive (follow-up assays come after a bar, where shown); ! = not confirmed by another sample.

CN1C(=O)NC(NS(=O)(=O)c2ccc(N)cc2)(C(F)(F)F)C1=O (configuration not stated)	FGF22 binding-1 3.8 (no result: PglD DTNB, C2C12 statin) | FGF22 binding-2 inactive | SYPRO no-protein inactive
Cc1ccccc1-c1ccccc1[C@@H]1[C@@H](C#N)N(C(=O)c2ccccc2)[C@H]1CO	FGF22 binding-1 1.3 (no result: PglD DTNB, C2C12 statin) | FGF22 binding-2 inactive | SYPRO no-protein inactive
Cc1ccc2oc(Nc3nc(C)c(C)c(C)n3)nc2c1	none (no result: PglD DTNB, E-sel inducer, C2C12 statin)
O=C(CC1SC(=O)NC1=O)Nc1ccc(Cl)cc1 (configuration not stated)	FGF22 binding-1 6.2 (no result: E-sel inducer, C2C12 statin) | SYPRO no-protein inactive
CC(=O)c1ccccc1NC(=O)COC(=O)c1cc(C)oc1C	none (no result: E-sel inducer)
CC(=O)NC(Cc1c[nH]c2ccccc12)C(=O)NCCc1ccccn1 (configuration not stated)	E-sel inducer 46, FGF22 binding-1 1.6 | FGF22 binding-2 inactive | SYPRO no-protein inactive
O=[N+]([O-])c1ccc(N/N=C/c2ccc[nH]2)cc1	XiGFP reactiv inconclusive, FGF22 binding-1 3.1 (no result: C2C12 statin) | FGF22 binding-2 inactive | SYPRO no-protein inactive
CC(=O)N(C)C[C@H]1Oc2ncc(C#C[C@@H](C)O)cc2C(=O)N([C@@H](C)CO)C[C@H]1C	none
OC[C@@H]1[C@@H](c2ccc(-c3cccnc3)cc2)[C@@H]2CN(Cc3ccccn3)CCCCN12	FGF22 binding-1 1.5 | FGF22 binding-2 inactive | SYPRO no-protein inactive
Cc1cccc(NC(=O)NC(C)CCc2ccccc2)c1 (configuration not stated)	none
CN(Cc1ccccc1)C(=O)c1[nH]cnc1C(=O)NC1CCN(C(=O)OC(C)(C)C)CC1	FGF22 binding-1 2.5 | FGF22 binding-2 inactive | SYPRO no-protein inactive
O=C(N[C@H]1C=C[C@H](CC(=O)N2CCCCC2)O[C@H]1CO)c1cccc(F)c1	FGF22 binding-1 1.5 | SYPRO no-protein inactive
COC(=O)c1nc2cc(C)ccn2c1F	none (no result: PglD DTNB)
CC(C)Cc1cc(CNC(=O)C2CCC(=O)N(CCc3cccc(F)c3)C2)on1 (configuration not stated)	none (no result: PglD DTNB)
COc1ccc2c3c([nH]c2c1)[C@@H](CO)N(C(=O)Nc1ccc(F)cc1)CC31CN(Cc2ccccc2OC)C1	none (no result: PglD DTNB, C2C12 statin)
C/C(=N\NC(=O)c1ccc(NS(=O)(=O)c2cccs2)cc1)c1cccs1	FGF22 binding-1 1.5 (no result: PglD DTNB) | FGF22 binding-2 inactive | SYPRO no-protein inactive
Cc1noc(C)c1NC(=O)Nc1cccc2c1O[C@H](CN(C)Cc1ccc(C(=O)O)cc1)[C@H](C)CN([C@H](C)CO)C2=O	none (no result: E-sel inducer)
Cc1ccc(NC(=O)C2CCCN2C(=O)Oc2ccccc2)c(C)c1 (configuration not stated)	FGF22 binding-1 2.2 | FGF22 binding-2 inactive | SYPRO no-protein inactive
COc1cc(NC(=O)c2ccc3c(c2)OCCO3)ccc1NC(=O)c1cccs1	FGF22 binding-1 2.0 (no result: PglD DTNB, E-sel inducer, C2C12 statin) | FGF22 binding-2 inactive | SYPRO no-protein 10µM
C[C@H](CO)N1C[C@H](C)[C@@H](CN(C)C(=O)Nc2cccc3ccccc23)OCCCC[C@H](C)Oc2ccc(NS(=O)(=O)c3cn(C)cn3)cc2C1=O	none
C[C@H]1CN([C@@H](C)CO)C(=O)c2cc(-c3ccccc3)cnc2O[C@@H]1CN(C)C(=O)Cc1ccccn1	none
CCc1cc(-c2n[nH]c(C)c2-c2nc3ccccc3n2C)c(O)cc1O	none (no result: E-sel inducer, C2C12 statin)
COc1ccc(S(=O)(=O)Nc2ccc(NC(C)=O)cc2)cc1Cl	FGF22 binding-1 1.7 (no result: PglD DTNB, E-sel inducer, C2C12 statin) | FGF22 binding-2 inactive | SYPRO no-protein inactive
C[C@H]1CCCCO[C@H](CN(C)C(=O)Nc2cccc3ccccc23)[C@@H](C)CN([C@@H](C)CO)C(=O)c2cc(NS(=O)(=O)c3cn(C)cn3)ccc2O1	none (no result: C2C12 statin)
OC[C@@H]1[C@H](c2ccc(Br)cc2)[C@@H]2CN(Cc3cncnc3)CCCCN12	FGF22 binding-1 2.4 | FGF22 binding-2 inactive | SYPRO no-protein inactive
Cc1noc(C)c1S(=O)(=O)Nc1ccc2c(c1)CC(=O)N([C@H](C)CO)C[C@@H](C)[C@H](CN(C)S(C)(=O)=O)O2	FGF22 binding-1 1.3 | FGF22 binding-2 inactive | SYPRO no-protein inactive
C[C@H](CO)N1C[C@H](C)[C@@H](CN(C)C(=O)OCc2ccccc2)OCc2cn(nn2)CCCC1=O	FGF22 binding-1 17.3! (no result: E-sel inducer) | FGF22 binding-2 inactive | SYPRO no-protein inactive
CCc1ccc(NC(=O)COc2coc(CN3CCN(c4ccccc4)CC3)cc2=O)cc1	DENV2 CPE rescue inconclusive, FGF22 binding-1 2.6 (no result: E-sel inducer) | FGF22 binding-2 inactive | SYPRO no-protein inactive
CC(OC(=O)c1ccccc1)C(=O)NCCC1=CCCCC1 (configuration not stated)	FGF22 binding-1 1.6 | FGF22 binding-2 inactive | SYPRO no-protein inactive
Cc1ccc(S(=O)(=O)N[C@H]2CC[C@@H](CCNC(=O)C3CCCC3)O[C@H]2CO)cc1	none
Cc1csc(SCC(=O)Nc2cc(S(=O)(=O)N3CCCC3)ccc2Cl)n1	none (no result: E-sel inducer, XiGFP reactiv, DENV2 CPE rescue, C2C12 statin, FGF22 binding-1)
Cc1ccc(S(=O)(=O)N[C@H]2C=C[C@H](CC(=O)N3CCc4ccccc4C3)O[C@H]2CO)cc1	FGF22 binding-1 1.3 | FGF22 binding-2 inactive | SYPRO no-protein inactive
CCCCn1c(SCC(=O)N2CCCC2)nnc1-c1ccccc1	none (no result: XiGFP reactiv, DENV2 CPE rescue, FGF22 binding-1)
CO[C@H]1CN(C)C(=O)c2ccc(NC(=O)Nc3c(C)noc3C)cc2OC[C@@H](C)NC[C@@H]1C	none
CNC[C@@H]1OCCCC[C@@H](C)Oc2ccc(NC(=O)CCC(F)(F)F)cc2C(=O)N([C@H](C)CO)C[C@H]1C	none (no result: PglD DTNB, DENV2 CPE rescue, FGF22 binding-1)
C[C@@H]1CCCCO[C@@H](CN(C)S(=O)(=O)c2cccs2)[C@H](C)CN([C@@H](C)CO)C(=O)c2cc(NC(=O)Nc3ccccc3)ccc2O1	none (no result: E-sel inducer, C2C12 statin)
O=C(CN1C(=O)NC2(CCOc3ccccc32)C1=O)Nc1ccc(Br)cc1F (configuration not stated)	FGF22 binding-1 1.7 (no result: E-sel inducer) | FGF22 binding-2 inactive | SYPRO no-protein inactive
COCCNC(=O)[C@H]1[C@H](CO)[C@H]2Cn3c(ccc(-c4ccc(F)cc4)c3=O)[C@@H]1N2C(=O)NC(C)C	FGF22 binding-1 14.0 | FGF22 binding-2 inactive | SYPRO no-protein inactive
C[C@H](CO)N1C[C@H](C)[C@H](CN(C)S(=O)(=O)c2ccc(F)cc2)OCc2cnnn2CCCC1=O	FGF22 binding-1 1.5! | FGF22 binding-2 inactive | SYPRO no-protein inactive
